From ChEMBL document CHEMBL3400094, “Synthesis and SAR study of potent and selective PI3Kδ inhibitors” (Bioorg Med Chem Lett, 2015)

Columns and labels:
[1] = biological target: T1, Phosphatidylinositol 4,5-bisphosphate 3-kinase catalytic subunit delta isoform (Homo sapiens, UniProt O00329); test: Inhibition of PI3Kdelta (unknown origin) by biochemical Alphascreen assay
T1 sequence (O00329 whole entry): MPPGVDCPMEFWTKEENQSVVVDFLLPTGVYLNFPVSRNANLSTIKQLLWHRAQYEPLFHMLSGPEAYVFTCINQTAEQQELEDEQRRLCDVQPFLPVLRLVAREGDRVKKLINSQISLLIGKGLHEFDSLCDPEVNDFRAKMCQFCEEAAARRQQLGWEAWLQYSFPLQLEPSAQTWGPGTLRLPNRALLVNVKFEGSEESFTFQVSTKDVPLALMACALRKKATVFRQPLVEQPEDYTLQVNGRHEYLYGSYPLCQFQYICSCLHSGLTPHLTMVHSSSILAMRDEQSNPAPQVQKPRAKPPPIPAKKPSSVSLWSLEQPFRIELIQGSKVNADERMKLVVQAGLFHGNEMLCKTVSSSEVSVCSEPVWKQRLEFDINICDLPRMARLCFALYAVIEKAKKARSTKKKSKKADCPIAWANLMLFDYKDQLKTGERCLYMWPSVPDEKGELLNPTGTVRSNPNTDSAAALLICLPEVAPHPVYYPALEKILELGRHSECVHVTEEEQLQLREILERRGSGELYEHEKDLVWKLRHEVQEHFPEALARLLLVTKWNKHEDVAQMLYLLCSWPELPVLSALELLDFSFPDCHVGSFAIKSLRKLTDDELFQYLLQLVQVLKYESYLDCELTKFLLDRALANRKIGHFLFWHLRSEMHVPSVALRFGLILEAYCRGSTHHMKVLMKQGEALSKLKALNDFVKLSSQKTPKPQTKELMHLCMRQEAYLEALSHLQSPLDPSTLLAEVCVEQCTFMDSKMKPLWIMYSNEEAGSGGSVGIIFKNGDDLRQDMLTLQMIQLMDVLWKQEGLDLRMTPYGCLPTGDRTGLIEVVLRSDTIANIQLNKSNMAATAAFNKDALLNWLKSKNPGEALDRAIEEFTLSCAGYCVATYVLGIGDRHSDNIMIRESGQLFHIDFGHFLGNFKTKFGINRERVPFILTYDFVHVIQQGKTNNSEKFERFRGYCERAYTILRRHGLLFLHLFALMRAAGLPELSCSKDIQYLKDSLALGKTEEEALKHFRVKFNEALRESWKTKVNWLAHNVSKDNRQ

[2] = biological target: Phosphatidylinositol 4,5-bisphosphate 3-kinase catalytic subunit gamma isoform (Homo sapiens, UniProt P48736); test: Inhibition of PI3Kgamma (unknown origin) by biochemical Alphascreen assay
[3] = biological target: Phosphatidylinositol 4,5-bisphosphate 3-kinase catalytic subunit beta isoform (Homo sapiens, UniProt P42338); test: Inhibition of PI3Kbeta (unknown origin) by biochemical Alphascreen assay
[4] = biological target: Phosphatidylinositol 4,5-bisphosphate 3-kinase catalytic subunit alpha isoform (Homo sapiens, UniProt P42336); test: Inhibition of PI3Kalpha (unknown origin) by biochemical Alphascreen assay
[5] = biological target: T1, Phosphatidylinositol 4,5-bisphosphate 3-kinase catalytic subunit delta isoform; test: Inhibition of PI3Kdelta (unknown origin) assessed as inhibition of AKT phosphorylation by cell-based HTRF assay
[6] = Clearance in Sprague-Dawley rat at 0.5 mg/kg, iv and 2 to 10 mg/kg, po; assay type: ADME, organism-based; details: in vivo
Outline: (§1)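 Male Sprague-Dawley rats, n=3. Compounds formulated for iv dosing at 0.5 mg/kg or oral dosing at 2-10 mg/kg.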

[7] = Metabolic stability assessed as glutathione adduct formation of SO2Me after 30 mins; assay type: ADME; details: 0.5 h
[8] = Oral bioavailability in Sprague-Dawley rat at 2 to 10 mg/kg; assay type: ADME, organism-based; details: in vivo; outline: as §1

Sequence of Phosphatidylinositol 4,5-bisphosphate 3-kinase catalytic subunit alpha isoform (P42336 whole entry, canonical isoform): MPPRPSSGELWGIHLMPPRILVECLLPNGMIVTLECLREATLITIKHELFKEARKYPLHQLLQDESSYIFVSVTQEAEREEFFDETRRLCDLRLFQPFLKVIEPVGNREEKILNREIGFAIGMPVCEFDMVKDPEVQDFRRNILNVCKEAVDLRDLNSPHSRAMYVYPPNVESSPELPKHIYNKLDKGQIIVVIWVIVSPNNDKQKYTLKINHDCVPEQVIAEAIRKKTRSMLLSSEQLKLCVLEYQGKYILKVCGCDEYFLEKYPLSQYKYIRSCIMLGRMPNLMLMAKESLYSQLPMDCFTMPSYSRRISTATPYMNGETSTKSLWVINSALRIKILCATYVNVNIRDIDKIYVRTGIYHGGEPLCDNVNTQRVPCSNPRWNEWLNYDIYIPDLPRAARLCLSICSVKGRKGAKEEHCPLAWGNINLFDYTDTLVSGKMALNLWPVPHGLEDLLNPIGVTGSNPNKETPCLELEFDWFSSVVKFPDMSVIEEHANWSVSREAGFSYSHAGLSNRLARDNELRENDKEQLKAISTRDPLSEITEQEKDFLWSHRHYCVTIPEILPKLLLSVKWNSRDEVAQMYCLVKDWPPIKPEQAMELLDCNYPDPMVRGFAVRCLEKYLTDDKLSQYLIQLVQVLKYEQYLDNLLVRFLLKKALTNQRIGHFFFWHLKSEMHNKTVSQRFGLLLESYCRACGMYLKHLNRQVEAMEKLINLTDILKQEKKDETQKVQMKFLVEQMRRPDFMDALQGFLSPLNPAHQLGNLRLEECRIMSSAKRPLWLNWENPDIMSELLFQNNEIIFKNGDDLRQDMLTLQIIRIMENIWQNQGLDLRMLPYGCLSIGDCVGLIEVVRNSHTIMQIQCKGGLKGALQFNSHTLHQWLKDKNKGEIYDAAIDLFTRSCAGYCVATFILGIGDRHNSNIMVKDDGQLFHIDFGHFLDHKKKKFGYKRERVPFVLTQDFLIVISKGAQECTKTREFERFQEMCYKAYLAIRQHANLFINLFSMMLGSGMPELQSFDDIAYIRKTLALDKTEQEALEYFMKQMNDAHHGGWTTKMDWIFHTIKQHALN
Sequence of Phosphatidylinositol 4,5-bisphosphate 3-kinase catalytic subunit beta isoform (P42338 whole entry, canonical isoform): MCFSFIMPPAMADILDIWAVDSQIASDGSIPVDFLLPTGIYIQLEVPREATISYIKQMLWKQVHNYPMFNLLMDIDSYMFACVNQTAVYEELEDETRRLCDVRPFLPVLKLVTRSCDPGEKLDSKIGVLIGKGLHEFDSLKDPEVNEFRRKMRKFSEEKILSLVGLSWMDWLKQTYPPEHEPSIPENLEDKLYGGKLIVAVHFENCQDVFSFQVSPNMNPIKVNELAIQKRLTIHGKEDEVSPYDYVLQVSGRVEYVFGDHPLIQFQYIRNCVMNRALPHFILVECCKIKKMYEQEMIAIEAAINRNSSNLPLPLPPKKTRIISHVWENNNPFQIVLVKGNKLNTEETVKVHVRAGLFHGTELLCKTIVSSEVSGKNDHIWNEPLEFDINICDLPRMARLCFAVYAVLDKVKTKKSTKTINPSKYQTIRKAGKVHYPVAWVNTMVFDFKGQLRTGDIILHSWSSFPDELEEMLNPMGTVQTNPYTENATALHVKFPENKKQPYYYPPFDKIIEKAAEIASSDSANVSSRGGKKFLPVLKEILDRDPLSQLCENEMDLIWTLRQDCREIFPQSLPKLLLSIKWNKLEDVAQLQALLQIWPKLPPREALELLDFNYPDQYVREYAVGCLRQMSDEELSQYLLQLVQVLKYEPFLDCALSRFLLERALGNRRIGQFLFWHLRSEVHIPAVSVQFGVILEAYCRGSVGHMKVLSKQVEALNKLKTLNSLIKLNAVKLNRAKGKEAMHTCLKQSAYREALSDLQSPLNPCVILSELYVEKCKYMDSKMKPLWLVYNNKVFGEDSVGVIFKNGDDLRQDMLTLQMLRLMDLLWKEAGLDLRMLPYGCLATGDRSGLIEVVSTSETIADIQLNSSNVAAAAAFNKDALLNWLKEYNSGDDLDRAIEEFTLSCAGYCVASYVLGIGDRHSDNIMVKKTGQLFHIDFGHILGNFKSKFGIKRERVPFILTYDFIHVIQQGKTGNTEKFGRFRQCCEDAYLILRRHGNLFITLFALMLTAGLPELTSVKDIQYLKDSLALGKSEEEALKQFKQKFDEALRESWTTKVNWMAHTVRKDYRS
Sequence of Phosphatidylinositol 4,5-bisphosphate 3-kinase catalytic subunit gamma isoform (P48736 whole entry, canonical isoform): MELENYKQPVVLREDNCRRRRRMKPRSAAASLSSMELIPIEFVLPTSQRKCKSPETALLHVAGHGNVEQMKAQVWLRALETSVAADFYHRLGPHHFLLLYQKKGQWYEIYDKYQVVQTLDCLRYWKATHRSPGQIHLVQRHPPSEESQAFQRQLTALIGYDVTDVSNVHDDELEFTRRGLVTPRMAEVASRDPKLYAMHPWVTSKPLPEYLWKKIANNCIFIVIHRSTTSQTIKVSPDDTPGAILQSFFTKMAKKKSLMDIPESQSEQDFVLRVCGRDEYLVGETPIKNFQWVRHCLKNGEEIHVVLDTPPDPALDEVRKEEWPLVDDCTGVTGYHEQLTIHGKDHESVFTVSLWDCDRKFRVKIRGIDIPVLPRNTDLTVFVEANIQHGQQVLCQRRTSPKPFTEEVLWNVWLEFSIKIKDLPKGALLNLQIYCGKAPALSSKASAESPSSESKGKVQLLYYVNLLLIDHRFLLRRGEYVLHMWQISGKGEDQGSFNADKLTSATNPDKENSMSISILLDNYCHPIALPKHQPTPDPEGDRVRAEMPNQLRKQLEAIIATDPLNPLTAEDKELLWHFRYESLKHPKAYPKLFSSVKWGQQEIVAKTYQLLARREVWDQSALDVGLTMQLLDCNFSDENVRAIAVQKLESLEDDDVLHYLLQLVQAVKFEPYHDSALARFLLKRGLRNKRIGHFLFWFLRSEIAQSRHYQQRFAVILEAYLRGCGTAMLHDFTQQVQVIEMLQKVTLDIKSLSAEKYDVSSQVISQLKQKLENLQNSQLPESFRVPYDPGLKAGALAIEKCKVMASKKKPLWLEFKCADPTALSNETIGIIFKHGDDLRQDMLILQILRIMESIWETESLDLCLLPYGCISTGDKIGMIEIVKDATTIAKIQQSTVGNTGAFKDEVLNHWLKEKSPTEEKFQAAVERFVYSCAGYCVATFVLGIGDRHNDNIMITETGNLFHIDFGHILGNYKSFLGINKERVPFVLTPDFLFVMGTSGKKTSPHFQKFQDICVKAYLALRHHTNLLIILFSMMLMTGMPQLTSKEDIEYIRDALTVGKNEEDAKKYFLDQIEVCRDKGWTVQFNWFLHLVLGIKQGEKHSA

CC(Nc1ncnc(N)c1C#N)c1nc2ccc(F)cc2cc1-c1ccccn1 (racemic)
IC50 [1]: 8.8 nM | IC50 [2]: 1100 nM | IC50 [3]: > 20000 nM | IC50 [4]: > 20000 nM

C[C@H](Nc1ncnc(N)c1C#N)c1nc2ccc(F)cc2c(S(C)(=O)=O)c1-c1ccccc1
IC50 [1]: 0.7 nM | IC50 [2]: 220 nM | IC50 [3]: 510 nM | IC50 [4]: 920 nM | IC50 [5]: 0.1 nM | clearance [6]: 167 mL/min/kg | Stability [7]: Unstable

CC(Nc1ncnc(N)c1C#N)c1nc2ccc(F)cc2c(C#N)c1-c1ccccn1 (racemic)
IC50 [1]: 8.3 nM | IC50 [2]: 1420 nM | IC50 [3]: 240 nM | IC50 [4]: 4400 nM | IC50 [5]: 12 nM

C[C@H](Nc1ncnc(N)c1C#N)c1nc2ccc(F)cc2c(-c2ccccn2)c1-c1ccccn1
clearance [6]: 0.95 mL/min/kg | bioavailability [8]: 51%

COCCNc1c(-c2ccccc2)c([C@H](C)Nc2ncnc(N)c2C#N)nc2ccc(F)cc12
IC50 [1]: 0.6 nM | IC50 [2]: 13 nM | IC50 [3]: 420 nM | IC50 [4]: 1080 nM | IC50 [5]: 2.4 nM

CC(Nc1ncnc(N)c1C#N)c1nc2ccc(F)cc2c(O)c1-c1ccccc1 (racemic)
IC50 [1]: 16 nM | IC50 [2]: 210 nM | IC50 [3]: > 20000 nM | IC50 [4]: > 20000 nM | IC50 [5]: 2.8 nM | clearance [6]: 11.7 mL/min/kg | bioavailability [8]: 15%

COCc1c(-c2ccccn2)c([C@H](C)Nc2ncnc(N)c2C#N)nc2ccc(F)cc12
IC50 [1]: 16 nM | IC50 [2]: 4950 nM | IC50 [3]: 4030 nM | IC50 [5]: 3.1 nM

C[C@H](Nc1ncnc(N)c1C#N)c1nc2ccc(F)cc2c(N2CC(O)C2)c1-c1ccccn1
IC50 [1]: 18 nM | IC50 [2]: 510 nM | IC50 [3]: 280 nM | IC50 [4]: 1210 nM | IC50 [5]: 1.4 nM

Cc1cccnc1-c1c(-c2ccccn2)c([C@H](C)Nc2ncnc(N)c2C#N)nc2ccc(F)cc12
IC50 [1]: 15 nM | IC50 [2]: > 20000 nM | IC50 [3]: > 20000 nM | IC50 [4]: > 20000 nM | clearance [6]: 3.5 mL/min/kg

C[C@H](Nc1ncnc(N)c1C#N)c1nc2ccc(F)cc2c([S+]([O-])CCO)c1-c1ccccc1 (some centres not stated)
IC50 [1]: 2.5 nM | IC50 [2]: 380 nM | IC50 [3]: 160 nM | IC50 [4]: 620 nM

C[C@H](Nc1ncnc(N)c1C#N)c1nc2ccc(F)cc2c(NCCS(C)(=O)=O)c1-c1ccccc1
IC50 [1]: 0.2 nM | IC50 [2]: 19 nM | IC50 [3]: 500 nM | IC50 [4]: 900 nM | IC50 [5]: 0.5 nM

CC(Nc1ncnc(N)c1C#N)c1nc2ccc(F)cc2c(NCCO)c1-c1ccccc1 (racemic)
IC50 [1]: 0.4 nM | IC50 [2]: 120 nM | IC50 [3]: 460 nM | IC50 [4]: 1200 nM | IC50 [5]: 3.1 nM

COc1c(-c2ccccc2)c([C@H](C)Nc2ncnc(N)c2C#N)nc2ccc(F)cc12
IC50 [1]: 1.2 nM | IC50 [2]: 11 nM | IC50 [3]: 8.2 nM | IC50 [4]: 420 nM | IC50 [5]: 0.8 nM

CC(Nc1ncnc(N)c1C#N)c1nc2ccc(F)cc2c(Cl)c1-c1ccccn1 (racemic)
IC50 [1]: 4 nM | IC50 [2]: 250 nM | IC50 [3]: 230 nM | IC50 [4]: 1370 nM | IC50 [5]: 11 nM

C[C@H](Nc1ncnc(N)c1C#N)c1nc2ccc(F)cc2c(N2CCOCC2)c1-c1ccccn1
IC50 [1]: 1.2 nM | IC50 [2]: 200 nM | IC50 [3]: 80 nM | IC50 [4]: 830 nM | IC50 [5]: 1.2 nM

CC(Nc1ncnc(N)c1C#N)c1nc2ccc(F)cc2c(N(C)C)c1-c1ccccn1 (racemic)
IC50 [1]: 1.4 nM | IC50 [2]: 290 nM | IC50 [3]: 710 nM | IC50 [4]: 1150 nM | IC50 [5]: 3.6 nM

C[C@H](Nc1ncnc(N)c1C#N)c1nc2ccc(F)cc2c(NCCN(C)C)c1-c1ccccc1
IC50 [1]: 1.7 nM | IC50 [2]: 1600 nM | IC50 [3]: 5000 nM | IC50 [4]: 1600 nM
